{"data": "Experimental data of several laboratories", "target": "Tyrosine-protein kinase Mer (MERTK, Homo sapiens, UniProt Q12866)", "Sequence (Q12866 21-999, as in one of the studies)": "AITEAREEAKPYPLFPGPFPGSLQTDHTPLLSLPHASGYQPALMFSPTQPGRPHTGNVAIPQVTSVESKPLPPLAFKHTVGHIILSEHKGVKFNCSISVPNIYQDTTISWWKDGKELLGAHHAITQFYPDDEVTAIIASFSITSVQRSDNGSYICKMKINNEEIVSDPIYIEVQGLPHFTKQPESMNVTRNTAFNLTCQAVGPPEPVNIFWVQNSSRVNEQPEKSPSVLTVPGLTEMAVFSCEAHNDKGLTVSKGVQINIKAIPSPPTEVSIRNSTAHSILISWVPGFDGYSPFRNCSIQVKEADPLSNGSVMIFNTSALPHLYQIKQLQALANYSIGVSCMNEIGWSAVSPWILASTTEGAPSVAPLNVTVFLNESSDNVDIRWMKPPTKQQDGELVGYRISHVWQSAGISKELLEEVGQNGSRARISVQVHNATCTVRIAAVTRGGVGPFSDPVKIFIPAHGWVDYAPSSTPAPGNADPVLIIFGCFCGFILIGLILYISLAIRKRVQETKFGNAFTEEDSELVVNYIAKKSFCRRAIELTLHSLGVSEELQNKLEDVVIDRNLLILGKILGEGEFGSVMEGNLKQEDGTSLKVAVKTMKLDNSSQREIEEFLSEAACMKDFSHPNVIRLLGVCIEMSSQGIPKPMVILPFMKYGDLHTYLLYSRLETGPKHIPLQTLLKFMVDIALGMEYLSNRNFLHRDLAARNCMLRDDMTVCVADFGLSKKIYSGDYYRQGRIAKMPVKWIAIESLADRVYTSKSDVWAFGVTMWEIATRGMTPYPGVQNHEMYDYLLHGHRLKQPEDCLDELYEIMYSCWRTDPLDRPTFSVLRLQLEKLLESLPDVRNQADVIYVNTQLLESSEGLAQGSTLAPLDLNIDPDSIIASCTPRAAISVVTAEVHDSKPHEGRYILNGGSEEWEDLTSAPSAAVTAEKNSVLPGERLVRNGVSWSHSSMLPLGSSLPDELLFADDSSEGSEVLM", "note": "Lines come from different studies, so protocols differ."}
{"SMILES": "CC(C)CC(=O)N1CCc2nc(-c3ccc(Br)cc3)nc(N(C)Cc3ccccc3)c2C1", "observed": "cell-free assay", "technique": "competition with immobilised ligand", "concentration": "0.1 µM", "measurement": "remaining binding", "value": "100%"}
{"SMILES": "COc1cc2c(N3CCN(C(=O)Nc4ccc(OC(C)C)cc4)CC3)ncnc2cc1OCCCN1CCCCC1", "observed": "cell-free assay", "concentration": "0.5 µM", "measurement": "remaining signal", "value": "106%"}
{"SMILES": "Cc1sc(C(=O)NC2COC2)cc1-n1cc(NC(=O)Nc2c(F)cccc2Cl)cn1", "observed": "enzyme activity", "mode": "inhibitor", "concentration": "10 µM", "measurement": "remaining activity", "value": "103%"}
{"SMILES": "COc1cc2ncnc(Nc3ccc(Oc4ccccc4)c(C)c3C)c2cc1OC", "observed": "enzyme activity", "mode": "inhibitor", "concentration": "1 µM", "measurement": "inhibition", "value": "28%"}
{"SMILES": "CCN(CC)CCNC(=O)c1c(C)[nH]c(/C=C2\\C(=O)Nc3ccc(F)cc32)c1C", "observed": "enzyme activity", "mode": "inhibitor", "concentration": "0.3 µM", "measurement": "inhibition", "value": "94%"}
{"SMILES": "CCCS(=O)(=O)Nc1ccc(F)c(C(=O)c2c[nH]c3ncc(-c4ccc(Cl)cc4)cc23)c1F", "observed": "enzyme activity", "mode": "inhibitor", "concentration": "1 µM", "measurement": "inhibition", "value": "< 10%"}
{"SMILES": "O=C(NC[C@@H]1[C@H]2CN(C(=O)OCc3cc(C(F)(F)F)cc(C(F)(F)F)c3)C[C@@H]12)c1ccc2[nH]nnc2c1", "observed": "cell-free assay", "technique": "competition with immobilised ligand", "concentration": "1 µM", "measurement": "remaining binding", "value": "100%"}
{"SMILES": "CC/C(=N\\NC(=O)NCc1cccc(O)c1)c1ccc(O)c(C)c1O", "observed": "enzyme activity", "mode": "inhibitor", "concentration": "0.1 µM", "measurement": "inhibition", "value": "5%"}
{"SMILES": "Cn1c2c(c3ccc(Cl)c(Cl)c31)C(C#N)C1(CCOCC1)NC2=O (stereo not drawn)", "observed": "thermal stability", "technique": "DSF", "concentration": "10 µM", "measurement": "ΔTm", "value": "-0.5 °C"}
{"SMILES": "Cc1ccc(C(=O)Nc2ccc(CN3CCN(C)CC3)c(C(F)(F)F)c2)cc1C#Cc1cnc2cccnn12", "observed": "enzyme activity", "concentration": "23.5 nM", "measurement": "remaining activity", "value": "86%"}
{"SMILES": "CCCCN(CCCC)C(=O)CN1C[C@H](c2cc(OC)c3c(c2)OCO3)[C@@H](C(=O)O)[C@@H]1CC(C)(C)CCC", "observed": "cell-free assay", "technique": "competition with immobilised ligand", "concentration": "1 µM", "measurement": "remaining binding", "value": "100%"}
{"SMILES": "O=c1cc(-c2cccc3c2Sc2ccccc2S3)oc(N2CCOCC2)c1", "observed": "enzyme activity", "mode": "inhibitor", "concentration": "0.5 µM", "measurement": "remaining activity", "value": "97%"}
{"SMILES": "CO[C@H]1CC[C@H](CNc2ccc(S(=O)(=O)NC(=O)c3ccc(N4CCN(CC5=C(c6ccc(Cl)cc6)CC(C)(C)CC5)CC4)cc3Oc3cnc4[nH]ccc4c3)cc2[N+](=O)[O-])CC1", "observed": "cell-free assay", "technique": "competition with immobilised ligand", "concentration": "1 µM", "measurement": "remaining binding", "value": "85%"}
{"SMILES": "CN1CC(Oc2cnc(C#N)cc2-c2ccn3nc(NC(=O)C4CC4)cc3c2)C1", "observed": "enzyme activity", "mode": "inhibitor", "concentration": "1 µM", "measurement": "inhibition", "value": "0%"}
{"SMILES": "CNC(=O)c1cc(Oc2ccc(NC(=O)Nc3ccc(Cl)c(C(F)(F)F)c3)cc2)ccn1", "observed": "enzyme activity", "mode": "inhibitor", "concentration": "0.3 µM", "measurement": "inhibition", "value": "26%"}
{"SMILES": "Cc1c[nH]c2nccc(Oc3c(F)cc(Nc4cc(Cl)nc(N)n4)cc3F)c12", "observed": "cell-free assay", "technique": "competition with immobilised ligand", "concentration": "0.1 µM", "measurement": "remaining binding", "value": "100%"}
{"SMILES": "O=C1NC(=O)c2cc(Nc3ccc(F)cc3)c(Nc3ccc(F)cc3)cc21", "observed": "cell-free assay", "concentration": "0.5 µM", "measurement": "remaining signal", "value": "97.4%"}
{"SMILES": "COc1cc2nccc(Oc3ccc(NC(=O)c4c5n(n(-c6ccc(F)cc6)c4=O)CCCC5)cc3)c2cc1OC", "observed": "enzyme activity", "mode": "inhibitor", "concentration": "0.1 µM", "measurement": "inhibition", "value": "100%"}
{"SMILES": "CC(C)(C)c1nc(-c2cccc(NS(=O)(=O)c3c(F)cccc3F)c2F)c(-c2ccnc(N)n2)s1", "observed": "enzyme activity", "mode": "inhibitor", "technique": "radiometric", "concentration": "1 µM", "measurement": "remaining activity", "value": "115%"}
{"SMILES": "CNC(=O)c1cc2c(Oc3ccc(NC(=O)C4(C(=O)Nc5ccc(F)cc5)CC4)cc3)ccnc2cc1OC", "observed": "enzyme activity", "mode": "inhibitor", "technique": "radiometric", "concentration": "1 µM", "measurement": "inhibition", "value": "99%"}
{"SMILES": "CC1(C)NC(=O)c2[nH]c3c(Cl)c(Cl)ccc3c2C1C#N (stereo not drawn)", "observed": "thermal stability", "technique": "DSF", "concentration": "10 µM", "measurement": "ΔTm", "value": "-1.1 °C"}
{"SMILES": "Cc1nccc(COC(=O)N2C[C@@H]3[C@@H](CNC(=O)c4ccc5[nH]nnc5c4)[C@@H]3C2)n1", "observed": "cell-free assay", "technique": "competition with immobilised ligand", "concentration": "1 µM", "measurement": "remaining binding", "value": "100%"}
{"SMILES": "CC(C)(O)[C@H]1CC[C@H](Nc2ccc3ncc(-c4cccc(C(F)(F)F)c4)n3n2)CC1", "observed": "enzyme activity", "mode": "inhibitor", "concentration": "1 µM", "measurement": "remaining activity", "value": "64.1%"}
{"SMILES": "CNCc1ccccc1-c1csc([C@H](C)Nc2nc(C)nc3cc(OC)c(OC)cc23)c1", "observed": "cell-free assay", "technique": "competition with immobilised ligand", "concentration": "1 µM", "measurement": "remaining binding", "value": "72%"}
{"SMILES": "Cn1c2c(c3ccc(Cl)c(Cl)c31)C(C#N)C(C)(C)NC2=O (stereo not drawn)", "observed": "thermal stability", "technique": "DSF", "concentration": "10 µM", "measurement": "ΔTm", "value": "-0.9 °C"}
{"SMILES": "Cc1ccc(Nc2nccc(N(C)c3ccc4c(C)n(C)nc4c3)n2)cc1S(N)(=O)=O", "observed": "enzyme activity", "mode": "inhibitor", "concentration": "0.3 µM", "measurement": "inhibition", "value": "32%"}
{"SMILES": "Cn1c2c(Cl)c(Cl)ccc2c2cn[nH]c(=O)c21", "observed": "thermal stability", "technique": "DSF", "concentration": "10 µM", "measurement": "ΔTm", "value": "-0.5 °C"}
{"SMILES": "O=C(NS(=O)(=O)c1ccc(NCC2CCOCC2)c([N+](=O)[O-])c1)c1ccc(N2CCN(Cc3ccc(C(F)(F)F)cc3-c3ccc(Cl)cc3)CC2)cc1Oc1cnc2[nH]ccc2c1", "observed": "cell-free assay", "technique": "competition with immobilised ligand", "concentration": "1 µM", "measurement": "remaining binding", "value": "100%"}
{"SMILES": "O=C(Nc1cnn(-c2csc(C(=O)NC3COC3)c2)c1)Nc1ccccc1Cl", "observed": "enzyme activity", "mode": "inhibitor", "concentration": "5 µM", "measurement": "remaining activity", "value": "92.7%"}
{"SMILES": "CN1CCC2(CC1)NC(=O)c1c(c3ccc(Cl)c(Cl)c3n1C)C2C#N (racemic)", "observed": "thermal stability", "technique": "DSF", "concentration": "10 µM", "measurement": "ΔTm", "value": "-0.4 °C"}
